How the values were obtained:
Adenosine receptor A2a [1] = biological target: T1, Adenosine receptor A2a (Homo sapiens, UniProt P29274); test: Displacement of [3H]-ZM 241385 from human adenosine A2A receptor expressed in CHO cells after 60 mins by liquid scintillation counting; format: cell-based
Adenosine receptor A2b [2] = biological target: T2, Adenosine receptor A2b (Homo sapiens, UniProt P29275); format: functional, cell-based, CHO
T2 sequence (P29275 whole entry): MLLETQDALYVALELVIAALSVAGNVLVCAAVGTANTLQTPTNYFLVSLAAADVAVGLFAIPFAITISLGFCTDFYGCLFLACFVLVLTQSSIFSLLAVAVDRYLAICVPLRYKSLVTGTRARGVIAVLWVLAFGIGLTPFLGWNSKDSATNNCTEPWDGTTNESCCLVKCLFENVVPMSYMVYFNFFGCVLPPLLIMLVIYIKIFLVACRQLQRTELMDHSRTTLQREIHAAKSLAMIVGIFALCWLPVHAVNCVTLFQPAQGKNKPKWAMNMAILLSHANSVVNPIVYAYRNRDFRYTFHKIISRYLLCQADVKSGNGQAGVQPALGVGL

[3] = biological target: T3, Adenosine receptor A1 (Homo sapiens) (UniProt P30542); test: Displacement of [3H]-DPCPX from human adenosine A1 receptor expressed in CHO cells at 1 uM after 120 mins by liquid scintillation counting; format: cell-based
T3 sequence (whole entry): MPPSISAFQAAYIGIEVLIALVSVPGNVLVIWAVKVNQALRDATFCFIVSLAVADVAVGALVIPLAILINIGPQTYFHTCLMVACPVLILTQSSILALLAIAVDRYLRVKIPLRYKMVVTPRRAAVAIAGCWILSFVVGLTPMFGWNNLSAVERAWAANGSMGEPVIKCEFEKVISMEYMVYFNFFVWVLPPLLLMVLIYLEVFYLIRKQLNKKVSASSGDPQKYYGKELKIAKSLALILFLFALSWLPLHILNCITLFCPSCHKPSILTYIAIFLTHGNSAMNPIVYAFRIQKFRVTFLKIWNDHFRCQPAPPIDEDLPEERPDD
Summary of the method: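 Percent inhibition at a single concentration of 1 nM [3H]DPCPX binding to hA1-CHO membranes in 50 mM Tris HCl, pH 7.4. Membranes were pretreated with 2 IU/mL adenosine deaminase for 30 min at 37 °C. Incubation was 120 min at 25 °C, and bound label was separated by GF/B glass-fibre filtration.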

Adenosine receptor A1 = biological target: T4, Adenosine receptor A1 (Homo sapiens, UniProt P30542); test: Displacement of [3H]-DPCPX from human adenosine A1 receptor expressed in CHO cells after 120 mins by liquid scintillation counting; format: cell-based
T4 sequence (P30542 whole entry): T3 sequence (whole entry)

[4] = biological target: T5, Adenosine receptor A3 (Homo sapiens) (UniProt P0DMS8); test: Displacement of [3H]-MRE-3008-F20 from human adenosine A3 receptor expressed in CHO cells at 1 uM after 120 mins by liquid scintillation counting; format: cell-based
T5 sequence (whole entry): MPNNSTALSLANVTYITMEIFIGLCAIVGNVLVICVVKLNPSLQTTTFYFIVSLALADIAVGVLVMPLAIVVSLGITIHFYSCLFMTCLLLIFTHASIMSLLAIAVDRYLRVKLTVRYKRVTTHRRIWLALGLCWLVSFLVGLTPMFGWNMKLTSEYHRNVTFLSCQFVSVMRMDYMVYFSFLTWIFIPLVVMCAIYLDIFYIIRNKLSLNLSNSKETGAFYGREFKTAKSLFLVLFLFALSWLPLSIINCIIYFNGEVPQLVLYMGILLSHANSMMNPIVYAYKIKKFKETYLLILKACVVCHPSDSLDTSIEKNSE
Summary of the method: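 Membranes from hA3-CHO cells in 50 mM Tris HCl, 10 mM MgCl2, 1 mM EDTA, pH 7.4, pretreated with adenosine deaminase (2 IU/mL, 30 min, 37 °C). Incubation 120 min at 4 °C. Non-specific binding with unlabelled MRE3008F20. GF/B filtration.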

Adenosine receptor A2a [5] = biological target: T1, Adenosine receptor A2a; test: Displacement of [3H]-ZM 241385 from human adenosine A2A receptor expressed in CHO cells at 1 uM after 60 mins by liquid scintillation counting; format: cell-based
Adenosine receptor A3 [6] = biological target: T6, Adenosine receptor A3 (Homo sapiens, UniProt P0DMS8); test: Displacement of [3H]-MRE-3008-F20 from human adenosine A3 receptor expressed in CHO cells after 120 mins by liquid scintillation counting; format: cell-based
T6 sequence (P0DMS8 whole entry): T5 sequence (whole entry)

[7] = biological target: Adenosine receptor A2B (Homo sapiens) (UniProt P29275); conditions: CHO, at 1 µM
Adenosine receptor A3 [8] = biological target: T6, Adenosine receptor A3; test: Antagonist activity at human adenosine A3 receptor expressed in forskolin-stimulated CHO cells assessed as inhibition of Cl-IB-MECA-induced cAMP production by competition protein binding assay; format: functional, cell-based
Summary of the method: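 CHO cells stably expressing human A3 receptor were harvested with dilute trypsin and preincubated for 10 min at 37 °C in pH 7.4 buffer with 2 IU/mL adenosine deaminase and the phosphodiesterase inhibitor Ro 20-1724. Antagonism of 100 nM Cl-IB-MECA was run with forskolin present. The reaction was stopped with cold 6% TCA and extracted with ether. cAMP was read against [3H]cAMP and bovine adrenal binding protein. IC50 came from sigmoid fitting.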

Adenosine receptor A2b [9] = biological target: T2, Adenosine receptor A2b; test: biochemical

T1 sequence (P29274 whole entry): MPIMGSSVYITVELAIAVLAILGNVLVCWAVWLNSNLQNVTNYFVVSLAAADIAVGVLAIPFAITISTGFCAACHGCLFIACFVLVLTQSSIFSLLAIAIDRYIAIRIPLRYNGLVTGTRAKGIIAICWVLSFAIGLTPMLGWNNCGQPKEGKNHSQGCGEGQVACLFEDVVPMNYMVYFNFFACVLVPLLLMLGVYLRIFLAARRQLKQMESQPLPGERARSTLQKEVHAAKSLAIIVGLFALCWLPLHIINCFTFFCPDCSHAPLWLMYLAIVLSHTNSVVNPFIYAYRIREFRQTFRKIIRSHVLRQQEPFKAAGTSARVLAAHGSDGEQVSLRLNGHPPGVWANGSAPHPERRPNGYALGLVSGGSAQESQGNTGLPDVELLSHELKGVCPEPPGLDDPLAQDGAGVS

Ki (Adenosine receptor A2a [1]) [nM] | IC50 (Adenosine receptor A2b [2]) [nM] | inhibition [3] [%] | Ki (Adenosine receptor A1) [nM] | inhibition [4] [%] | inhibition (Adenosine receptor A2a [5]) [%] | Ki (Adenosine receptor A3 [6]) [nM] | inhibition [7] [%] | IC50 (Adenosine receptor A3 [8]) [nM] | Ki (Adenosine receptor A2b [9]) [nM] | Structure (SMILES)
> 1000 | > 1000 | 5 | > 1000 | 1 | 2 | > 1000 | 2 |  |  | CN1CCN(c2nc3cnn(C)c3c3nc(-c4ccco4)nn23)CC1
119 | 915 |  | 12 |  |  | 507 |  |  |  | Cn1ncc2nc(NC3CCCCC3)n3nc(-c4ccco4)nc3c21
148 | 740 |  | 178 |  |  | 12 |  |  |  | COc1ccc(NC(=O)Nc2nc3cn(CCc4ccccc4)cc3c3nc(-c4ccco4)nn23)cc1
17 | 45 |  | 22 |  |  | 432 |  |  |  | CCCn1cc2nc(N)n3nc(-c4ccco4)nc3c2n1
42 | 319 |  | 33 |  |  | 603 |  |  |  | Nc1nc2cnn(CCc3ccccc3)c2c2nc(-c3ccco3)nn12
30 | 90 |  | 35 |  |  | 55 |  |  |  | CCCn1cc2nc(N)n3nc(-c4ccco4)nc3c2c1
20 | 42 |  | 100 |  |  | 50 |  |  |  | Cn1cc2nc(N)n3nc(-c4ccco4)nc3c2c1
3.9 | 46 |  | 4.3 |  |  | 124 |  |  |  | Nc1nc2cn(CCc3ccccc3)cc2c2nc(-c3ccco3)nn12
50 | 251 |  | 18 |  |  | 241 |  |  |  | Nc1nc2cn(CCCc3ccccc3)cc2c2nc(-c3ccco3)nn12
130 | > 1000 |  | 210 |  |  | 13 | 12 |  |  | COc1ccc(NC(=O)Nc2nc3cn(CCCc4ccccc4)cc3c3nc(-c4ccco4)nn23)cc1
> 1000 | > 1000 | 38 | > 1000 | 25 | 32 | > 1000 | 32 |  |  | COc1ccc(NC(=O)Nc2nc3cnn(CCCc4ccccc4)c3c3nc(-c4ccco4)nn23)cc1
222 | 580 |  | 923 |  |  | 110 |  |  |  | COc1ccc(NC(=O)Nc2nc3cn(C)nc3c3nc(-c4ccco4)nn23)cc1
672 | 548 |  | 753 |  |  | 314 |  |  |  | COc1ccc(NC(=O)Nc2nc3cn(CCc4ccccc4)nc3c3nc(-c4ccco4)nn23)cc1
208 | 863 |  | 240 |  |  | 50 |  | 250 |  | CCCn1cc2nc(NC(=O)Nc3ccc(OC)cc3)n3nc(-c4ccco4)nc3c2n1
> 1000 | > 1000 | 6 | > 1000 | 1 | 4 | > 1000 | 4 |  |  | Cn1ncc2nc(N3CCOCC3)n3nc(-c4ccco4)nc3c21
9.2 | 27 |  | 4.9 |  |  | 315 |  |  |  | Nc1nc2cn(CCc3ccccc3)nc2c2nc(-c3ccco3)nn12

Ki (Adenosine receptor A2a [1]) [nM] | IC50 (Adenosine receptor A2b [2]) [nM] | inhibition [3] [%] | Ki (Adenosine receptor A1) [nM] | inhibition [4] [%] | inhibition (Adenosine receptor A2a [5]) [%] | Ki (Adenosine receptor A3 [6]) [nM] | inhibition [7] [%] | IC50 (Adenosine receptor A3 [8]) [nM] | Ki (Adenosine receptor A2b [9]) [nM] | Structure (SMILES)
> 1000 | > 1000 | 8 | > 1000 | 1 | 9 | > 1000 | 5 |  |  | Cn1ncc2nc(N3CCN(c4ccccc4)CC3)n3nc(-c4ccco4)nc3c21
> 1000 | > 1000 |  | 355 |  | 13 | 111 | 8 |  |  | Cn1cc2nc(NC(=O)Nc3ccncc3)n3nc(-c4ccco4)nc3c2c1
8.1 | 33 |  | 30 |  |  | 125 |  |  |  | Cn1cc2nc(N)n3nc(-c4ccco4)nc3c2n1
20 | 32 |  | 61 |  |  | 161 |  |  |  | CCCn1ncc2nc(NC(=O)Nc3ccc(OC)cc3)n3nc(-c4ccco4)nc3c21
> 1000 | > 1000 | 35 | > 1000 |  | 31 | 815 | 31 |  |  | COc1ccc(NC(=O)Nc2nc3cn(CCCc4ccccc4)nc3c3nc(-c4ccco4)nn23)cc1
 |  |  |  |  |  | > 10000 |  |  |  | Nc1nc2c(cnn2CCc2ccccc2)c2nc(-c3ccco3)nn12 [SCH-58261]
68 | 122 |  | 129 |  |  | 61 |  |  |  | COc1ccc(NC(=O)Nc2nc3cnn(C)c3c3nc(-c4ccco4)nn23)cc1
12 | 40 |  | 14 |  |  | 83 |  | 500 |  | CCCn1ncc2nc(N)n3nc(-c4ccco4)nc3c21
626 | 772 |  | 524 |  |  | 208 |  |  |  | COc1ccc(NC(=O)Nc2nc3cnn(CCc4ccccc4)c3c3nc(-c4ccco4)nn23)cc1
11 | 32 |  | 7.1 |  |  | 526 |  |  |  | Nc1nc2cn(CCCc3ccccc3)nc2c2nc(-c3ccco3)nn12
500 | 838 |  | 800 |  |  | 15 |  | 75 |  | COc1ccc(NC(=O)Nc2nc3cn(C)cc3c3nc(-c4ccco4)nn23)cc1
122 | 595 |  | 85 |  |  | 802 |  |  |  | Nc1nc2cnn(CCCc3ccccc3)c2c2nc(-c3ccco3)nn12
3.6 | 31 |  | 10 |  |  | 749 |  |  |  | Cn1ncc2nc(N)n3nc(-c4ccco4)nc3c21
200 | 906 |  | 743 |  |  | 10 |  | 50 |  | CCCn1cc2nc(NC(=O)Nc3ccc(OC)cc3)n3nc(-c4ccco4)nc3c2c1
 |  |  |  |  |  | > 10000 |  |  | > 10000 | Nc1nc2c(cnn2CCCc2ccccc2)c2nc(-c3ccco3)nn12 [SCH-63390]
